Experimental findings from ChEMBL document CHEMBL4028892, “Discovery of a 1-Methyl-3,4-dihydronaphthalene-Based Sphingosine-1-Phosphate (S1P) Receptor Agonist Ceralifimod (ONO-4641). A S1P1 and S1P5 Selective Agonist for the Treatment of Autoimmune Diseases” (J Med Chem, 2017) are described below.

The Cmax is the peak of the concentration-time curve. For orientation: Ki means a measure of affinity in units of concentration, obtained from inhibition or displacement. A word on the AUC(0-inf): it is the area under the concentration-time curve extrapolated to infinity. The bioavailability is dose-corrected exposure relative to a reference, in per cent. As usually defined, the EC50 is the concentration that produces a half-maximal response. A word on the ED50: it is the midpoint of the dose-response relation.

Data set [1] can be described thus: Cmax in bovine type 2 collagen-induced Lewis rat arthritis model at 0.03 mg/kg, po qd administered up to 27 days. It counts as ADME, organism-based. More on the design: dose 0.03 mg/kg, route oral. Conditions: in vivo.
The target of data set [2] is Sphingosine 1-phosphate receptor 3 (Homo sapiens, UniProt Q99500). The experiment in a line: Displacement of [33P]-S1P from human S1P3 receptor expressed in CHO-K1 cells after 60 mins by scintillation counting method. It counts as cell-based.
Data set [3] can be described thus: AUC (infinity) in Crl:CD(SD) rat at 0.1 mg/kg, iv by LC-MS/MS analysis. It counts as ADME, organism-based. More on the design: dose 0.1 mg/kg, time infinity, route intravenous. Conditions: in vivo. The essentials:
(§1)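 Single intravenous or oral dose of 0.1 mg/kg to male Crl:CD(SD) rats and to monkeys. Values are means of three animals with SD.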

Data set [4] can be described thus: Plasma concentration in unrestrained conscious cynomolgus monkey at 100 mg/kg, po measured at 4 hrs. It counts as ADME, organism-based, Macaca fascicularis. The essentials: (§2)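 Single oral dose of 1, 10 or 100 mg/kg to unrestrained conscious monkeys. Heart rate was followed from 4 to 24 h after dosing and its decrease expressed against the pretreatment value. Plasma concentration was sampled at 4 and 24 h.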

The subject of data set [5] is Cynomolgus monkey. The experiment in a line: Toxicity in unrestrained conscious cynomolgus monkey assessed as decrease in heart rate at 100 mg/kg, po administered as single dose measured at 4 hrs relative to control. Conditions: in vivo. Also noted: scale not given: the % may be the effect or the level left. It counts as organism-based, Macaca fascicularis. The essentials: as §2

Data set [6] in a line: Oral bioavailability in cynomolgus monkey at 0.1 mg/kg by LC-MS/MS analysis. It counts as ADME, organism-based, Macaca fascicularis. Conditions: in vivo. The essentials:
as §1

The target of data set [7] is T1, Sphingosine 1-phosphate receptor 1 (Homo sapiens, UniProt P21453). As to the kind of experiment: Agonist activity at human S1P1 receptor expressed in CHO-K1 cells assessed as inhibition of forskolin-stimulated cAMP accumulation after 30 mins by ELISA. It counts as functional, cell-based. For orientation: Cyclic AMP is a second messenger, typically raised through Gs and lowered through Gi signalling.

Data set [8] is described as follows: Plasma concentration in unrestrained conscious cynomolgus monkey at 10 mg/kg, po measured at 4 hrs. It counts as ADME, organism-based, Macaca fascicularis. The gist of the method: as §2
Data set [9] concerns Cynomolgus monkey. As to the kind of experiment: Decrease in peripheral lymphocyte levels in unrestrained conscious cynomolgus monkey at 0.01 to 0.03 mg/kg, po administered as single dose measured after 4 to 24 hrs by automated hematology analyzer. It counts as functional, organism-based. Conditions: Macaca fascicularis. The gist of the method:
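Single oral doses of 0.01 and 0.03 mg/kg to monkeys. Peripheral lymphocyte counts were followed from 4 to 24 h after administration.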

Data set [10] in a line: Plasma concentration in unrestrained conscious cynomolgus monkey at 100 mg/kg, po measured at 24 hrs. It counts as ADME, organism-based, Macaca fascicularis. The gist of the method:
as §2

Data set [11] deals with T2, Sphingosine 1-phosphate receptor 4 (Homo sapiens, UniProt O95977).
T2 sequence (O95977 whole entry): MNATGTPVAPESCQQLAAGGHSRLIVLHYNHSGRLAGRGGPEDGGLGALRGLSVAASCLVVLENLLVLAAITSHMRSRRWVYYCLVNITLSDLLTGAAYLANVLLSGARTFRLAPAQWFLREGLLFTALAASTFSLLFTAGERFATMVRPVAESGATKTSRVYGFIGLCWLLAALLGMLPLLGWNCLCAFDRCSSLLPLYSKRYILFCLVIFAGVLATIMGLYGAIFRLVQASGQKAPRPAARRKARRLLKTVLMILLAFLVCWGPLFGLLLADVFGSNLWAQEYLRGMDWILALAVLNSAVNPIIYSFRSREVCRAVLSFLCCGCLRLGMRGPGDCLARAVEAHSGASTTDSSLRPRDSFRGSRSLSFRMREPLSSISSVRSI
As to the kind of experiment: Displacement of [33P]-S1P from human S1P4 receptor expressed in CHO-K1 cells after 60 mins by scintillation counting method. It counts as cell-based.

Data set [12] has as its target T1, Sphingosine 1-phosphate receptor 1. The experiment in a line: Displacement of [33P]-S1P from human S1P1 receptor expressed in CHO-K1 cells after 60 mins by scintillation counting method. It counts as cell-based.
The subject of data set [13] is Mus musculus. The experiment in a line: Decrease in peripheral lymphocyte levels in po dosed BALB/c mouse at 4 hrs by automated hematology analyzer. It counts as functional. The gist of the method:
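Compound given orally to 6-week-old male BALB/c mice. At 4 or 24 h, blood was taken from the abdominal aorta under ether anaesthesia and lymphocytes counted on an automated haematology analyser. Counts expressed as % of the vehicle-group mean; ED50 is the dose lowering counts to 50%. One experiment, five mice.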

Calls of active or inactive are those of the source. The rule behind the calls is not given here.

T1 sequence (P21453 whole entry): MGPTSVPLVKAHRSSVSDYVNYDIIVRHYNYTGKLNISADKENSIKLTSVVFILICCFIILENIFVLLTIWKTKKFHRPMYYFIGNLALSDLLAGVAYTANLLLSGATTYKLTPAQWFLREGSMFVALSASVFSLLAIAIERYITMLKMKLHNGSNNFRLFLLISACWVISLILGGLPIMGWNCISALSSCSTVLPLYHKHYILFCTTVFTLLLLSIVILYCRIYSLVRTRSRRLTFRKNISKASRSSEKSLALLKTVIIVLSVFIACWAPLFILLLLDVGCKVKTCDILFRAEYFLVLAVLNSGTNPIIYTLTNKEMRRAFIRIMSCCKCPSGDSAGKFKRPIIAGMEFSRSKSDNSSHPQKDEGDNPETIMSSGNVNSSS
Sphingosine 1-phosphate receptor 3, sequence (Q99500 whole entry): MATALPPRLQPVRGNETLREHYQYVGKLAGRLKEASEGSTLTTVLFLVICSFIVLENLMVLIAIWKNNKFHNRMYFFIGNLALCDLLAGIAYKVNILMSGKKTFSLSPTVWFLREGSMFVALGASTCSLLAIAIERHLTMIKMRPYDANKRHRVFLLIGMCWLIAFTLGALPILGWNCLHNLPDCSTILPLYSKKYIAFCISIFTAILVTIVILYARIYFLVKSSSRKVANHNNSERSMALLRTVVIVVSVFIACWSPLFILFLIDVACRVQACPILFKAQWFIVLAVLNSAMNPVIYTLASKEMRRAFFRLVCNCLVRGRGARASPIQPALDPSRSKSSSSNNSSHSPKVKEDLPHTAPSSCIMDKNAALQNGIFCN

`CCCc1ccc(COc2ccc3c(c2)CCC(CN2CC(C(=O)O)C2)=C3C)c(OC)c1` gave a peak concentration (Cmax) in [1] of 5.76 nM. Also, the Ki was more than 5630 nM in data set [2], 28.8 nM in data set [11] and 0.626 nM in data set [12]. Moreover, the total exposure AUC(0-inf) in data set [3] amounted to 302 ng·h/mL. For the same compound, the concentration at 4 h in data set [4] came out at 13500 ng/mL; in [8], 3570 ng/mL. The Activity in data set [5] is recorded as 19%. Also, the bioavailability in data set [6] came out at 66.5%. Besides, the EC50 in data set [7] came out at 0.027 nM. In addition, in data set [9], the result was Active. The same compound yielded a concentration at 24 h in data set [10] of 11100 ng/mL. In data set [13], this compound gave an ED50 of 0.018 mg/kg.
